# An excerpt weighted towards active compounds, which were near 2.3% of everything screened.
# TRPC6 inh = inhibitors of mouse TRPC6 channel | AID 2553 | B-score at 10 µM | HEK293-TRPC6, membrane potential dye, ACh-evoked depolarization; active compounds read low | 1.1% of 310,000 active | Q61143;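 active = B-score under library mean minus 3 SD, initial fluorescence not abnormally high, positive integrated signal ratio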;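 also: B-score derived from integrated fluorescence ratio over the kinetic read; more negative B-score means stronger inhibition of depolarization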
# Target sequence (Q61143 whole entry, looked up): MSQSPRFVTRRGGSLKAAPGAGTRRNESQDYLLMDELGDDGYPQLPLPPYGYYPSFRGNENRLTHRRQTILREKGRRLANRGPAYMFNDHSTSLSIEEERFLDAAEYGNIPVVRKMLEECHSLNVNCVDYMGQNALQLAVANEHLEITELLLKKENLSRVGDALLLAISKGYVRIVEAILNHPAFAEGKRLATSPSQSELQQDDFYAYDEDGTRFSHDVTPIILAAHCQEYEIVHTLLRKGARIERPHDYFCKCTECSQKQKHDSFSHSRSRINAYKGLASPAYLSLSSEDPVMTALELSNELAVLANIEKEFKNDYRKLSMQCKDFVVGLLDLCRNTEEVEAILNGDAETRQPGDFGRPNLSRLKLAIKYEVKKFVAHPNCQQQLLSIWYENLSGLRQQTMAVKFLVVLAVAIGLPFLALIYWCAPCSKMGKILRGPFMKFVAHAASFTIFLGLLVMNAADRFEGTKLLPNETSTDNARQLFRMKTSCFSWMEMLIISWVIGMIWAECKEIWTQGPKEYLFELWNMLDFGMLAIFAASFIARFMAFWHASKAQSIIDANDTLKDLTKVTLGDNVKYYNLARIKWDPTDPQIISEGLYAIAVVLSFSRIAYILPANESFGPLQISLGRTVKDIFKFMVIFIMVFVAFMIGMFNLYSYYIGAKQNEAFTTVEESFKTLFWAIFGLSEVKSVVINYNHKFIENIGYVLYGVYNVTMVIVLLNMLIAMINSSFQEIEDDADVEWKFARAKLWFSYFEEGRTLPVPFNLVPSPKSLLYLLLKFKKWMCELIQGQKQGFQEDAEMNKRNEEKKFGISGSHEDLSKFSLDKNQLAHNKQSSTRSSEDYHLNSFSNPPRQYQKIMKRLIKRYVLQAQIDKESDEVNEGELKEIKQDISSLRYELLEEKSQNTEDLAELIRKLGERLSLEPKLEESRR
# TRPC4 block = blocks the mouse TRPC4 cation channel. Q9QUQ5. HEK293 TRPC4beta/mu-opioid, DAMGO-evoked Fluo4 calcium flux; active compounds read low. B-score at 10 µM. 0.39% of 300,000 active. AID 2247;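 active = B-score over 3 SD under the library average, no early fluorescence shift, positive overall ratio signal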
#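 Test system – stable TRPC4beta/mu-opioid receptor HEK293 cells · Probe or stimulus – DAMGO, a submaximal dose followed by a maximal one · Dosing – one concentration per compound · Signal – Fluo4 calcium fluorescence by kinetic imaging, 5 s 1 Hz baseline · Evaluation – per-well B score of integrated baseline-normalized Fluo4 ratio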
# TRPC4 potent = TRPC4 (mouse) allosteric potentiation; HEK293 TRPC4beta/mu-opioid, DAMGO EC20, Fluo-4 Ca2+ flux; active compounds read high; Q9QUQ5; B-score at 10 µM; 0.42% of 310,000 active;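 active = B-score of calcium response area above 5 SD of library B-scores, with initial fluorescence ratio within 5 SD of library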;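 also: B-score of integrated fluorescence ratio over time as area under calcium response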
# TRPC6 act = activators of mouse TRPC6 channel. HEK293-TRPC6 membrane potential dye fluorescence; active compounds read high. 0.13% of 310,000 active. B-score at 10 µM;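 active = B-score of the integrated fluorescence ratio above library mean plus 3 SD, and starting fluorescence ratio within library mean plus 5 SD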;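 also: higher score means more depolarization so channel activation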
# TRPC4 agonist = TRPC4 (mouse) channel activation. Q9QUQ5. HEK293 TRPC4beta/mu-opioid, Fluo4 calcium fluorescence; active compounds read high. B-score at 10 µM. 0.49% of 310,000 active. AID 2237;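 active = B-score above 5 SD of library B-scores, and initial fluorescence ratio not above library mean plus 5 SD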;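 also: positive B-score marks a calcium rise read as TRPC4 activation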
#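 Test system: HEK293 cells stably co-expressing mouse TRPC4beta and mu-opioid receptor | Schedule: Fluo4 dye loading 45 min at room temperature, 110 s recording | Measured by: Kinetic Fluo4 calcium fluorescence, 5 s baseline at 1 Hz | Evaluation: B score of integrated ratio | Controls: Buffer (low) and maximal DAMGO (high)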
# TRPC4 sel inh 2 = second check of whether TRPC6 inhibitors also affect mouse TRPC4; AID 2776; HEK293 TRPC4/MOR, membrane potential dye fluorescence; channel activated by saturating DAMGO dose; 42% of 920 active; inhibition, % at 10 µM; shares compounds with TRPC6 inh;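 active = compounds whose fluorescence signal differed from control wells by over 3 SD, either direction, in both duplicate plates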
# TRPC4 spec = tests whether TRPC6 inhibitors also affect mouse TRPC4; 61% of 920 active; shares compounds with TRPC6 inh; HEK293 TRPC4/mu-opioid, membrane potential fluorescence; activity change, negative = inhibition, % at 10 µM; AID 2777;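 active = rise or fall in signal beyond 3 SD of buffer-only wells in both replicate plates, either sign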;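 also: integrated kinetic ratio of fluorescence range over baseline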
# HEK293 MPD ctr 2-1 = second check of TRPC6 inhibitor effects in parental HEK293 cells. parental HEK293 membrane potential dye fluorescence; maximal acetylcholine challenge after compound addition. signal change vs control, % at 10 µM. shares compounds with TRPC6 inh. AID 2779. 31% of 920 active;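 active = membrane potential signal moving either way by over 3 SD of the maximum-effect control, in both duplicate plates, meaning non-specific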
# HEK293 MPD ctr-1 = parental HEK293 nonspecific activity of TRPC6 inhibitors; parental HEK293 membrane potential dye fluorescence; shares compounds with TRPC6 inh; 60% of 920 active; AID 2780; membrane potential signal change, % at 10 µM;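 active = membrane potential signal shifting up or down by more than 3 SD of buffer-only wells, on both duplicate plates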
# HEK293 MPD ctr-2 = counter-screen for TRPC6 modulators: effect in parental HEK293 cells. membrane potential signal change, % at 10 µM. membrane potential dye fluorescence. shares compounds with TRPC6 inh. 51% of 2,400 active;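 active = membrane potential signal moves up or down beyond 5 SD from buffer-only wells, on both duplicate plates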
# HEK293 MPD ctr 2-2 = second check of TRPC6 modulator effects in parental HEK293 cells; shares compounds with TRPC6 inh; membrane potential dye fluorescence; after compound, maximal acetylcholine stimulation; inhibition, % at 10 µM; 14% of 2,400 active; AID 488926;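 active = membrane potential signal drops by more than 5 SD from the mean control signal, in both duplicate plates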;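 also: plate controls were acetylcholine ECmax control wells for no effect and buffer only wells for full effect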
# TRPC4/MOR mod = mouse TRPC4 off-target activity of TRPC6 modulators; shares compounds with TRPC6 inh; AID 488927; percent change from control (negative = decrease, positive = increase), % at 10 µM; 69% of 2,400 active; HEK293 TRPC4/mu-opioid, membrane potential fluorescence;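 active = membrane potential signal moved up or down beyond 5 SD of buffer control wells, in both duplicate plates, actives on both sides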;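 also: plate controls were assay buffer wells for no effect and DAMGO maximal-effect wells for full effect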
# TRPC4 ctr inh 2 = second selectivity test of TRPC6 modulators against mouse TRPC4; shares compounds with TRPC6 inh; HEK293 TRPC4/mu-opioid, membrane potential dye fluorescence; stimulated with maximal-effect DAMGO; inhibition, % at 10 µM; 55% of 2,400 active;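 active = drop in membrane potential signal beyond 5 SD of the control wells in both duplicate plates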;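 also: TRPC4 counter screen for TRPC6 hits run under conditions tuned for TRPC6 not TRPC4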
# TRPC6 inh conf = confirmation of mouse TRPC6 inhibitors. shares compounds with TRPC6 inh. HEK293-TRPC6, membrane potential dye, ACh-evoked depolarization. inhibition, % at 10 µM. 43% of 3,300 active. AID 488960;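 active = fluorescence ratio falls more than 5 SD below the full-stimulation control mean, in both duplicate runs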;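 also: integrated fluorescence ratio of peak minus minimum over baseline after agonist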
# TRPC6 act conf = confirmation of mouse TRPC6 activators | activation, % at 10 µM | shares compounds with TRPC6 inh | HEK293-TRPC6 membrane potential dye fluorescence, FDSS | 11% of 2,800 active;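 active = ratio signal rise beyond 5 SD above unstimulated control wells' mean, seen in both duplicate runs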;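 also: plate controls were buffer EC0 wells for no effect and acetylcholine ECmax response for full effect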
# Active calls of the source: *; i = inactive; . = no result given.
SMILES,TRPC6 inh,TRPC4 block,TRPC4 potent,TRPC6 act,TRPC4 agonist,HEK293 MPD ctr-2,HEK293 MPD ctr 2-2,TRPC4/MOR mod,TRPC4 ctr inh 2,TRPC6 inh conf,TRPC6 act conf,others
CCOc1ccc(NC(=O)CN(C)C(=O)c2ccc(-c3ccc(C(C)=O)cc3)o2)cc1OCC,i,i,i,i,i,.,.,.,.,.,.,
COC(=O)C(Cc1ccccc1)NC(=O)CCNC(=O)c1ccc(Br)cc1 (stereo not given),i,i,i,i,i,.,.,.,.,.,.,
Cc1cccc2sc(N(CCCN(C)C)C(=O)c3ccc4ncsc4c3)nc12,-5*,i,i,i,i,i,i,i,78%*,45%*,i,
CN(C)c1ccc(NC(=O)CN2CCN(S(=O)(=O)c3cc(Cl)ccc3Cl)CC2)cc1,i,i,i,i,i,.,.,.,.,.,.,
CCC(=O)NC(=S)Nc1ccc(NC(=O)COc2ccc(Cl)c(C)c2)cc1,i,i,i,i,i,.,.,.,.,.,.,
O=C(CN1CCCC1)Nc1c2c(nc3ccccc13)N(Cc1ccccc1)CC2,-6.1*,i,i,i,i,-312%*,i,-49%*,62%*,46%*,i,
COc1c(/C=C2\SC(=Nc3ccccc3Cl)NC2=O)cccc1[N+](=O)[O-],i,i,i,i,i,.,.,.,.,.,.,
O=c1c2cc(Br)ccc2nc2n1CCCCC2,-7.8*,i,i,i,i,.,.,.,.,i,i,TRPC4 sel inh 2=i;TRPC4 spec=i;HEK293 MPD ctr 2-1=i;HEK293 MPD ctr-1=i
COc1ccc(S(=O)(=O)NC(C)C(=O)Nc2ccc3c(c2)OCO3)cc1OC (stereo not given),i,i,i,i,i,.,.,.,.,.,.,
CCCCCCc1ccc(N2C[C@H](CCCCC)[C@@H](CC(=O)NCc3ccccc3)C2=O)cc1,i,i,i,22*,i,344%*,i,77%*,i,i,169%*,
CN(c1ccccc1)S(=O)(=O)c1cccc(C(=O)N2CCN(c3ccccn3)CC2)c1,-7.2*,i,i,12*,i,144%*,i,38%*,i,64%*,94%*,
Cc1cccc(OCCOCCN2CCOCC2)c1C,i,i,i,i,i,.,.,.,.,.,.,
COc1ccc(-c2nc(CSCC(=O)NC3CC3)c(C)o2)cc1OC,i,i,i,i,i,.,.,.,.,.,.,
Cc1c(C(=O)OC(C)CCN(C)C)oc2ccccc12 (stereo not given),-9.7*,i,i,i,i,.,.,.,.,i,.,TRPC4 sel inh 2=i;TRPC4 spec=7.3%*;HEK293 MPD ctr 2-1=i;HEK293 MPD ctr-1=11%*
COc1ccc(OC)c(CNc2ncc(-c3ccc(F)cc3)n2C)c1,-5.3*,i,i,i,i,i,i,i,68%*,57%*,i,
COC(=O)c1ccccc1OCC(=O)NC1CCCCC1,-5.3*,i,i,i,i,i,i,8.0%*,i,i,.,
CCOC(=O)c1cnc2ccc(C)cc2c1NCCO,-8.2*,i,i,i,i,.,.,.,.,i,i,TRPC4 sel inh 2=i;TRPC4 spec=-12%*;HEK293 MPD ctr 2-1=6.5%*;HEK293 MPD ctr-1=-279%*
COc1ccccc1CNC(=O)COC(=O)c1cc([N+](=O)[O-])ccc1N1CCOCC1,-5.1*,i,i,i,i,i,i,14%*,i,i,.,
COc1ccc(OC)c(C(=O)NC(CC(N)=O)c2ccc(N3CCC(Cc4ccccc4)CC3)c([N+](=O)[O-])c2)c1 (stereo not given),i,i,i,i,i,.,.,.,.,.,.,
CCOc1cc(/C=N/Nc2nc(-c3cccs3)c(NC(C)=O)s2)ccc1O,i,i,i,i,i,.,.,.,.,.,.,
COCCCN(CC(=O)NCc1ccccc1)S(=O)(=O)c1ccc(C)cc1,-6.3*,i,i,i,i,i,i,i,i,i,i,
N#CC1=C(N)S[C@@H](C(=O)c2ccc(F)cc2)[C@@H]1c1cccs1,-6.5*,i,i,i,i,i,i,i,i,i,i,
COc1ccc(NC(=O)c2ccc(N3CCOCC3)nc2)cc1,i,i,i,i,i,.,.,.,.,.,.,
O=C(/C=C\c1ccccc1OC(=O)c1ccccc1F)c1cc2ccccc2o1,-7.1*,i,i,i,i,.,.,.,.,i,i,TRPC4 sel inh 2=i;TRPC4 spec=i;HEK293 MPD ctr 2-1=i;HEK293 MPD ctr-1=i
CC(C)CN(C(=O)CC1CCCC1)c1c(N)n(Cc2ccccc2)c(=O)[nH]c1=O,i,i,i,i,i,.,.,.,.,.,.,
Cc1ccsc1C(C(=O)NC(C)(C)C)N(Cc1ccco1)C(=O)c1csnn1 (stereo not given),i,i,i,i,i,.,.,.,.,.,.,
Cc1ccc(CS(=O)Cc2ccc(C(=O)N3CCN(c4ccccn4)CC3)o2)cc1 (stereo not given),i,i,i,i,i,.,.,.,.,.,.,
O=C(CN1CCN(Cc2ccccc2)CC1)Nc1cccc(S(=O)(=O)N2CCCCCC2)c1,i,i,i,i,i,.,.,.,.,.,.,
O=C(CSc1nnc(-c2ccncc2)n1Cc1ccco1)OC1CCCCC1,i,i,i,i,i,.,.,.,.,.,.,
